Data reported in ChEMBL document CHEMBL1157349, “2-Substituted piperazine-derived imidazole carboxamides as potent and selective CCK1R agonists for the treatment of obesity” (Bioorg Med Chem Lett, 2008).

Key:
[1] = target: T1, Cholecystokinin receptor type A (Homo sapiens, UniProt P32238); assay: Agonist activity at human CCK1 receptor; format: functional
T1 sequence (P32238 whole entry): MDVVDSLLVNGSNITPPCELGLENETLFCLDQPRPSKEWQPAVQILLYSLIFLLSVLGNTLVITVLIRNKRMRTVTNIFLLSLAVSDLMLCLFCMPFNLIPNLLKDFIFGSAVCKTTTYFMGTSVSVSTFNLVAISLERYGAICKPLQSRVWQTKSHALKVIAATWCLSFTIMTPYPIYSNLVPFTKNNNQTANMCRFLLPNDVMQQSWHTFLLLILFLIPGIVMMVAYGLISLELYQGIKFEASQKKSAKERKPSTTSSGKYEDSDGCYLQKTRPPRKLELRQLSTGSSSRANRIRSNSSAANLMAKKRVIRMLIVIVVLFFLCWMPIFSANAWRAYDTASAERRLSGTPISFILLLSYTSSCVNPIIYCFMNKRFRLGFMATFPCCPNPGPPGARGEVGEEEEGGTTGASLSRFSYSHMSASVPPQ
Outline: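 Human CCK1 receptor agonism measured in a CCK_IP3 functional assay with NFAT read-out. Values are means of ≥3 experiments, with standard deviations <75% of the average.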

[2] = target: T2, Cholecystokinin receptor type A (Homo sapiens) (UniProt P32238); assay: Agonist activity at human CCK1 receptor relative to cholecystokinin 8; format: functional
T2 sequence (whole entry): T1 sequence (P32238 whole entry)

[3] = target: T1, Cholecystokinin receptor type A; assay: Inhibition of human CCK1 receptor
[4] = target: T3, Cholecystokinin receptor type A (Mus musculus) (UniProt O08786); assay: Agonist activity at mouse CCK1 receptor relative to cholecystokinin 8; format: functional
T3 sequence (whole entry): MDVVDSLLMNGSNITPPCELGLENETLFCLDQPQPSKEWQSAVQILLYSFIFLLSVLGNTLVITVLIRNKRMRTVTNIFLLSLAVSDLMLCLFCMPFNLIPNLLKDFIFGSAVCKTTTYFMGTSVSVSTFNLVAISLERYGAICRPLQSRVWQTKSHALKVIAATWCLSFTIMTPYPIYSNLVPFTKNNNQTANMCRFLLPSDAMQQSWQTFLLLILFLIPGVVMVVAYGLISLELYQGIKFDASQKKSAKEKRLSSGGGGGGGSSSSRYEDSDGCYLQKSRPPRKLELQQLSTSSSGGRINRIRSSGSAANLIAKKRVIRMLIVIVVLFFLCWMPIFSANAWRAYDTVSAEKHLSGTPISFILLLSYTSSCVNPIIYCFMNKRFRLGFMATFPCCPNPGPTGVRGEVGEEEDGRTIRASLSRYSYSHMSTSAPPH

Mus musculus [5] = assay: Suppression of 18 hrs overnight food intake in mouse at 0.3 mg/kg, po relative to control; format: functional
Outline: (§1)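 Lean mice were dosed orally in 10% Tw80 in water. Overnight food intake was measured and expressed relative to vehicle-dosed mice.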

Mus musculus [6] = assay: Suppression of 18 hrs overnight food intake in mouse at 3 mg/kg, po relative to control; format: functional; outline: as §1
Mus musculus [7] = assay: AUC in mouse at 10 mg/kg, po; format: ADME, organism-based, Plasma; design: dose 10 mg/kg, route oral; details: in vivo
[8] = Tmax in mouse at 1 mg/kg, iv and 10 mg/kg, po; format: ADME, organism-based; details: in vivo
[9] = target: T4, Cholecystokinin receptor type A (Mus musculus, UniProt O08786); assay: Agonist activity at mouse CCK1 receptor; format: functional
T4 sequence (O08786 whole entry): T3 sequence (whole entry)
Outline: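 Mouse CCK1 receptor agonism measured in a CCK_IP3 functional assay in K1 cells. Values are means of ≥3 experiments, with standard deviations <75% of the average.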

Mus musculus [10] = assay: Suppression of 48 hrs overnight food intake in wild type mouse at 3 mg/kg, po relative to control; format: functional
Outline: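 Wild-type and CCK1R^-/- mice received an oral dose of 3 mpk. Food intake was measured at 18 h and 48 h and compared with vehicle.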

[11] = Volume of distribution in mouse at 1 mg/kg, iv and 10 mg/kg, po; format: ADME, organism-based; details: in vivo
[12] = Half life in mouse at 1 mg/kg, iv and 10 mg/kg, po; format: ADME, organism-based; details: in vivo
Mus musculus [13] = assay: Oral bioavailability in mouse at 10 mg/kg; format: ADME, organism-based; details: in vivo
[14] = Cmax in mouse at 10 mg/kg, po; format: ADME, organism-based; design: dose 10 mg/kg, route oral; details: in vivo
Mus musculus [15] = species on record: Mus musculus; assay: Gastrointestinal toxicity in wild type mouse; format: organism-based; details: in vivo
Mus musculus [16] = species on record: Mus musculus; assay: Gastrointestinal toxicity in CCK1 receptor deficient mouse; format: organism-based; details: in vivo

`CCOc1cccc(-n2cc(C(=O)N3CCN(c4cc(C(=O)O)c5ccccc5c4)C[C@@H]3CNS(C)(=O)=O)nc2-c2ccc(C)cc2)c1` gave an EC50 [1] of 0.095 nM, an Activity [2] of 72% and an IC50 [3] of 0.12 nM.
Work on `CCOc1cccc(-n2cc(C(=O)N3CCN(c4cnc5ccccc5c4)C[C@@H]3CNC(C)=O)nc2-c2ccc(C)cc2)c1` yielded an EC50 [1] of 0.1 nM, an Activity [2] of 91% and an IC50 [3] of 0.25 nM.
In the case of `CCOc1cccc(-n2cc(C(=O)N3CCN(c4cc(C(=O)O)c5ccccc5c4)C[C@H]3CNC(=O)NC)nc2-c2ccc(C)cc2F)c1`, the EC50 [1] is reported as 0.074 nM, the Activity [2] is reported as 90% and the IC50 [3] is reported as 0.097 nM.
Compound `CCOc1cccc(-n2cc(C(=O)N3CCN(c4cc(C(=O)O)c5ccccc5c4)C[C@@H]3CNC(=O)NC)nc2-c2ccc(C)cc2)c1` has an EC50 [1] of 0.13 nM, an Activity [2] of 74% and an IC50 [3] of 0.08 nM.
With `CCOc1cccc(-n2cc(C(=O)N3CCN(c4cc(C(=O)O)c5ccccc5c4)CC3)nc2-c2ccc(C)cc2)c1` the Activity [4] was 103%, the Activity (Mus musculus [5]) was 18% and the Activity (Mus musculus [6]) was 82%. For the same compound, the AUC (Mus musculus [7]) was 0.39 µM·h and the Tmax [8] was 6.7 h.
Compound `CCOc1cccc(-n2cc(C(=O)N3CCN(c4cnc5ccccc5c4)C[C@H]3CNS(C)(=O)=O)nc2-c2ccc(C)cc2)c1` has an EC50 [1] of 0.46 nM, an Activity [2] of 117% and an IC50 [3] of 0.73 nM.
For `CCOc1cccc(-n2cc(C(=O)N3CCN(c4cc(C(=O)O)c5ccccc5c4)CC3)nc2-c2ccc(C)cc2F)c1`, the EC50 [1] was 0.055 nM, the IC50 [3] was 0.04 nM and the Activity [4] was 56%. For the same compound, the Activity (Mus musculus [5]) was 13%, the Activity (Mus musculus [6]) was 86% and the AUC (Mus musculus [7]) was 0.61 µM·h. The Tmax [8] was 0.6 h.
`CCOc1cccc(-n2cc(C(=O)N3CCN(c4cnc5ccccc5c4)C[C@@H]3COC(C)=O)nc2-c2ccc(C)cc2)c1` showed an EC50 [1] of 0.25 nM, an Activity [2] of 104% and an IC50 [3] of 0.24 nM.
In the case of `CCOc1cccc(-n2cc(C(=O)N3CCN(c4cnc5ccccc5c4)C[C@H]3COCC(=O)O)nc2-c2ccc(C)cc2)c1`, the EC50 [1] is reported as 0.065 nM, the Activity [2] is reported as 93% and the IC50 [3] is reported as 0.052 nM.
With `CCOc1cccc(-n2cc(C(=O)N3CCN(c4cnc5ccccc5c4)C[C@@H]3COCC(=O)O)nc2-c2ccc(C)cc2)c1` the EC50 [1] was 0.097 nM, the Activity [2] was 96% and the IC50 [3] was 0.039 nM. It also gave an EC50 [9] of 0.5 nM and an Activity [4] of 84%.
`CCOc1cccc(-n2cc(C(=O)N3CCN(c4cnc5ccccc5c4)C[C@H]3C(=O)NC(C)C)nc2-c2ccc(C)cc2)c1` showed an EC50 [1] of 0.14 nM, an Activity [2] of 102% and an IC50 [3] of 0.24 nM.
`CCOc1cccc(-n2cc(C(=O)N3CCN(c4cc(C(=O)O)c5ccccc5c4)C[C@@H]3C(=O)NC(C)C)nc2-c2ccc(C)cc2)c1` gave an EC50 [1] of 0.082 nM, an Activity [2] of 94% and an IC50 [3] of 0.11 nM.
Compound `CCOc1cccc(-n2cc(C(=O)N3CCN(c4cnc5ccccc5c4)C[C@H]3C(=O)NCC(=O)O)nc2-c2ccc(C)cc2)c1` has an EC50 [1] of 0.089 nM, an Activity [2] of 82% and an IC50 [3] of 0.018 nM. It also gave an EC50 [9] of 0.11 nM and an Activity [4] of 99%.
In the case of `CCOc1cccc(-n2cc(C(=O)N3CCN(c4cc(C(=O)O)c5ccccc5c4)C[C@@H]3CNC(C)=O)nc2-c2ccc(C)cc2)c1`, the EC50 [1] is reported as 0.04 nM, the Activity [2] is reported as 67% and the IC50 [3] is reported as 0.08 nM.
With `CCOc1cccc(-n2cc(C(=O)N3CCN(c4cnc5ccccc5c4)C[C@H]3CNC(C)=O)nc2-c2ccc(C)cc2)c1` the EC50 [1] was 0.097 nM, the Activity [2] was 104% and the IC50 [3] was 0.39 nM.
Compound `CCOc1cccc(-n2cc(C(=O)N3CCN(c4cc(C(=O)O)c5ccccc5c4)C[C@H]3COCC(=O)O)nc2-c2ccc(C)cc2F)c1` has an EC50 [1] of 0.034 nM, an Activity [2] of 106% and an IC50 [3] of 0.041 nM.
Work on `CCOc1cccc(-n2cc(C(=O)N3CCN(c4cc(C(=O)O)c5ccccc5c4)C[C@H]3C(=O)NC(C)C)nc2-c2ccc(C)cc2F)c1` yielded an EC50 [1] of 0.071 nM, an Activity [2] of 94% and an IC50 [3] of 0.01 nM. It also gave an EC50 [9] of 0.034 nM, an Activity [4] of 94% and an Activity (Mus musculus [5]) of 32%. For the same compound, the Activity (Mus musculus [6]) was 92%, the Activity (Mus musculus [10]) was 85% and the Vd [11] was 0.42 L/kg. For the same compound, the AUC (Mus musculus [7]) was 0.1 µM·h, the half-life [12] was 2.3 h and the F (Mus musculus [13]) was 4%. For the same compound, the Cmax [14] was 180 nM, the Tmax [8] was 8 h and the Activity (Mus musculus [15]) was “Toxic”. The Activity (Mus musculus [16]) was “Non-toxic”.
`CCOc1cccc(-n2cc(C(=O)N3CCN(c4cc(C(=O)O)c5ccccc5c4)C[C@H]3CNC(C)=O)nc2-c2ccc(C)cc2F)c1` showed an EC50 [1] of 0.033 nM, an Activity [2] of 70% and an IC50 [3] of 0.058 nM. It also gave an EC50 [9] of 0.13 nM, an Activity [4] of 77% and an Activity (Mus musculus [6]) of 18%.
With `CCOc1cccc(-n2cc(C(=O)N3CCN(c4cnc5ccccc5c4)C[C@@H]3CNS(C)(=O)=O)nc2-c2ccc(C)cc2)c1` the EC50 [1] was 0.21 nM, the Activity [2] was 100% and the IC50 [3] was 0.43 nM.
Work on `CCOc1cccc(-n2cc(C(=O)N3CCN(c4cnc5ccccc5c4)C[C@@H]3CNC(=O)NC)nc2-c2ccc(C)cc2)c1` yielded an EC50 [1] of 0.16 nM, an Activity [2] of 70% and an IC50 [3] of 0.56 nM.
For `CCOc1cccc(-n2cc(C(=O)N3CCN(c4cc(C(=O)O)c5ccccc5c4)C[C@@H]3COCC(=O)O)nc2-c2ccc(C)cc2)c1`, the EC50 [1] was 0.097 nM, the Activity [2] was 85% and the IC50 [3] was 0.14 nM.
For `CCOc1cccc(-n2cc(C(=O)N3CCN(c4cnc5ccccc5c4)C[C@H]3COC(C)=O)nc2-c2ccc(C)cc2)c1`, the EC50 [1] was 0.77 nM, the Activity [2] was 118% and the IC50 [3] was 0.47 nM.
Compound `CCOc1cccc(-n2cc(C(=O)N3CCN(c4cnc5ccccc5c4)C[C@@H]3C(=O)NC(C)C)nc2-c2ccc(C)cc2)c1` has an EC50 [1] of 0.18 nM, an Activity [2] of 87% and an IC50 [3] of 0.21 nM.
`CCOc1cccc(-n2cc(C(=O)N3CCN(c4cc(C(=O)O)c5ccccc5c4)C[C@H]3C(=O)NC(C)C)nc2-c2ccc(C)cc2)c1` gave an EC50 [1] of 0.053 nM, an Activity [2] of 103% and an IC50 [3] of 0.016 nM. The EC50 [9] was 0.11 nM, the Activity [4] was 110% and the Activity (Mus musculus [5]) was 19%. For the same compound, the Activity (Mus musculus [6]) was 45%, the Vd [11] was 3.7 L/kg and the AUC (Mus musculus [7]) was 0.15 µM·h. For the same compound, the half-life [12] was 2.5 h, the F (Mus musculus [13]) was 11% and the Cmax [14] was 180 nM. The Tmax [8] was 5.5 h.
Compound `CCOc1cccc(-n2cc(C(=O)N3CCN(c4cc(C(=O)O)c5ccccc5c4)C[C@H]3CNS(C)(=O)=O)nc2-c2ccc(C)cc2F)c1` has an EC50 [1] of 0.1 nM, an Activity [2] of 97% and an IC50 [3] of 0.067 nM.
